Activity calls are given as the source filed them. The calls are words filed in the database; no cut-off is given here.

Five compounds from ChEMBL document CHEMBL1140895, “Synthesis of antisense oligonucleotides containing 2'-O-psoralenylmethoxyalkyl adenosine for photodynamic regulation of point mutations in RNA” (Bioorg Med Chem, 2009) can be followed below.

Assay [1] can be described thus: Binding affinity to oligoribonucleotide ORN-G assessed as thermal stability by UV melting study. The essentials:
(§1)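 Duplex melting curves were recorded by UV absorbance with temperature ramped at 1.0 °C/min. Each oligonucleotide was at 2.0 µM in 100 mM phosphate buffer (pH 7.0) containing 0.1 M NaCl.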

The nature of assay [2]: Binding affinity to oligoribonucleotide ORN-U assessed as intercalation by fluorescence spectroscopy.
Assay [3] can be described thus: Binding affinity to oligoribonucleotide ORN-U assessed as formation of stable A form like duplex with ORN-U by UV spectroscopy.
Assay [4] can be described thus: Binding affinity to oligoribonucleotide ORN-U assessed as thermal stability by UV melting study. The essentials:
as §1

Assay [5] is described as follows: Binding affinity to oligoribonucleotide ORN-U assessed as photo-cross-linking efficiency with ORN-U after UVA irradiation of 120 min by time course photo cross linking study.
Assay [6] in a line: Binding affinity to oligoribonucleotide ORN-U assessed as photo-cross-linking efficiency with ORN-U after UVA irradiation of 1 min by time course photo cross linking study.
Assay [7] can be described thus: Binding affinity to oligoribonucleotide ORN-G assessed as photo-cross-linking efficiency with ORN-G after UVA irradiation of 1 min by time course photo cross linking study.
Assay [8] can be described thus: Binding affinity to oligoribonucleotide ORN-U assessed as photo cross linking activity by reversed phase HPLC. The essentials: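 Equimolar 2′-Ps-oligo and ORN (2.0 µM each) were denatured at 85 °C for 5 min and slowly cooled to 37 °C in 100 mM sodium phosphate (pH 7.0) with 0.1 M NaCl. Samples were irradiated with UVA (365 nm transilluminator, 1.6 mW/cm²) and analysed by C18 reversed-phase HPLC (TEAA pH 7.0/acetonitrile gradient, 40 °C oven) to follow intact ORN and cross-linked product.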

`Cc1oc2c(C)c3oc(=O)cc(C)c3cc2c1COCCCCO[C@@H]1[C@H](OP(=O)(O)OC[C@H]2O[C@@H](n3ccc(N)nc3=O)C[C@@H]2OP(=O)(O)OC[C@H]2O[C@@H](n3cnc4c(N)ncnc43)C[C@@H]2OP(=O)(O)OC[C@H]2O[C@@H](n3cnc4c(=O)[nH]c(N)nc43)C[C@@H]2OP(=O)(O)OC[C@H]2O[C@@H](n3ccc(N)nc3=O)C[C@@H]2OP(=O)(O)OC[C@H]2O[C@@H](n3cc(C)c(=O)[nH]c3=O)C[C@@H]2OP(=O)(O)OC[C@H]2O[C@@H](n3ccc(N)nc3=O)C[C@@H]2OP(=O)(O)OC[C@H]2O[C@@H](n3ccc(N)nc3=O)C[C@@H]2O)[C@@H](COP(=O)(O)O[C@H]2C[C@H](n3cnc4c(N)ncnc43)O[C@@H]2COP(=O)(O)O[C@H]2C[C@H](n3ccc(N)nc3=O)O[C@@H]2COP(=O)(O)O[C@H]2C[C@H](n3ccc(N)nc3=O)O[C@@H]2COP(=O)(O)O[C@H]2C[C@H](n3cnc4c(=O)[nH]c(N)nc43)O[C@@H]2COP(=O)(O)O[C@H]2C[C@H](n3ccc(N)nc3=O)O[C@@H]2COP(=O)(O)O[C@H]2C[C@H](n3cnc4c(N)ncnc43)O[C@@H]2COP(=O)(O)O[C@H]2C[C@H](n3cc(C)c(=O)[nH]c3=O)O[C@@H]2CO)O[C@H]1n1cnc2c(N)ncnc21`: the results for the Tm in assay [1] and in assay [4] were 60.2 °C and 64 °C, respectively. In addition, the result in assay [2] and in assay [3] was Active.

With `Cc1oc2c(C)c3oc(=O)cc(C)c3cc2c1CO[C@@H]1[C@H](OP(=O)(O)OC[C@H]2O[C@@H](n3ccc(N)nc3=O)C[C@@H]2OP(=O)(O)OC[C@H]2O[C@@H](n3cnc4c(N)ncnc43)C[C@@H]2OP(=O)(O)OC[C@H]2O[C@@H](n3cnc4c(=O)[nH]c(N)nc43)C[C@@H]2OP(=O)(O)OC[C@H]2O[C@@H](n3ccc(N)nc3=O)C[C@@H]2OP(=O)(O)OC[C@H]2O[C@@H](n3cc(C)c(=O)[nH]c3=O)C[C@@H]2OP(=O)(O)OC[C@H]2O[C@@H](n3ccc(N)nc3=O)C[C@@H]2OP(=O)(O)OC[C@H]2O[C@@H](n3ccc(N)nc3=O)C[C@@H]2O)[C@@H](COP(=O)(O)O[C@H]2C[C@H](n3cnc4c(N)ncnc43)O[C@@H]2COP(=O)(O)O[C@H]2C[C@H](n3ccc(N)nc3=O)O[C@@H]2COP(=O)(O)O[C@H]2C[C@H](n3ccc(N)nc3=O)O[C@@H]2COP(=O)(O)O[C@H]2C[C@H](n3cnc4c(=O)[nH]c(N)nc43)O[C@@H]2COP(=O)(O)O[C@H]2C[C@H](n3ccc(N)nc3=O)O[C@@H]2COP(=O)(O)O[C@H]2C[C@H](n3cnc4c(N)ncnc43)O[C@@H]2COP(=O)(O)O[C@H]2C[C@H](n3cc(C)c(=O)[nH]c3=O)O[C@@H]2CO)O[C@H]1n1cnc2c(N)ncnc21`, the Activity in assay [5] was 35%. Further, the photo-cross-linking efficiency in assay [6] is 3%.

Take `Cc1oc2c(C)c3oc(=O)cc(C)c3cc2c1COCCO[C@@H]1[C@H](OP(=O)(O)OC[C@H]2O[C@@H](n3ccc(N)nc3=O)C[C@@H]2OP(=O)(O)OC[C@H]2O[C@@H](n3cnc4c(N)ncnc43)C[C@@H]2OP(=O)(O)OC[C@H]2O[C@@H](n3cnc4c(=O)[nH]c(N)nc43)C[C@@H]2OP(=O)(O)OC[C@H]2O[C@@H](n3ccc(N)nc3=O)C[C@@H]2OP(=O)(O)OC[C@H]2O[C@@H](n3cc(C)c(=O)[nH]c3=O)C[C@@H]2OP(=O)(O)OC[C@H]2O[C@@H](n3ccc(N)nc3=O)C[C@@H]2OP(=O)(O)OC[C@H]2O[C@@H](n3ccc(N)nc3=O)C[C@@H]2O)[C@@H](COP(=O)(O)O[C@H]2C[C@H](n3cnc4c(N)ncnc43)O[C@@H]2COP(=O)(O)O[C@H]2C[C@H](n3ccc(N)nc3=O)O[C@@H]2COP(=O)(O)O[C@H]2C[C@H](n3ccc(N)nc3=O)O[C@@H]2COP(=O)(O)O[C@H]2C[C@H](n3cnc4c(=O)[nH]c(N)nc43)O[C@@H]2COP(=O)(O)O[C@H]2C[C@H](n3ccc(N)nc3=O)O[C@@H]2COP(=O)(O)O[C@H]2C[C@H](n3cnc4c(N)ncnc43)O[C@@H]2COP(=O)(O)O[C@H]2C[C@H](n3cc(C)c(=O)[nH]c3=O)O[C@@H]2CO)O[C@H]1n1cnc2c(N)ncnc21`: the photo-cross-linking efficiency came out at 7% in assay [7] and 75% in assay [6]. Moreover, the figures for the Tm in assay [1] and in assay [4] were 59.1 °C and 63.1 °C, respectively. Further, the outcome in assay [2], in assay [3] and in assay [8] was Active.

Regarding `Cc1cn([C@H]2C[C@H](OP(=O)(O)OC[C@H]3O[C@@H](n4cnc5c(N)ncnc54)C[C@@H]3OP(=O)(O)OC[C@H]3O[C@@H](n4ccc(N)nc4=O)C[C@@H]3OP(=O)(O)OC[C@H]3O[C@@H](n4cnc5c(=O)[nH]c(N)nc54)C[C@@H]3OP(=O)(O)OC[C@H]3O[C@@H](n4ccc(N)nc4=O)C[C@@H]3OP(=O)(O)OC[C@H]3O[C@@H](n4ccc(N)nc4=O)C[C@@H]3OP(=O)(O)OC[C@H]3O[C@@H](n4cnc5c(N)ncnc54)C[C@@H]3OP(=O)(O)OC[C@H]3O[C@@H](n4cnc5c(N)ncnc54)C[C@@H]3OP(=O)(O)OC[C@H]3O[C@@H](n4ccc(N)nc4=O)C[C@@H]3OP(=O)(O)OC[C@H]3O[C@@H](n4cnc5c(N)ncnc54)C[C@@H]3OP(=O)(O)OC[C@H]3O[C@@H](n4cnc5c(=O)[nH]c(N)nc54)C[C@@H]3OP(=O)(O)OC[C@H]3O[C@@H](n4ccc(N)nc4=O)C[C@@H]3OP(=O)(O)OC[C@H]3O[C@@H](n4cc(C)c(=O)[nH]c4=O)C[C@@H]3OP(=O)(O)OC[C@H]3O[C@@H](n4ccc(N)nc4=O)C[C@@H]3OP(=O)(O)OC[C@H]3O[C@@H](n4ccc(N)nc4=O)C[C@@H]3O)[C@@H](CO)O2)c(=O)[nH]c1=O`, the Tm worked out at 58.9 °C in assay [1] and 67.3 °C in assay [4].

As to `Cc1oc2c(C)c3oc(=O)cc(C)c3cc2c1COCCCO[C@@H]1[C@H](OP(=O)(O)OC[C@H]2O[C@@H](n3ccc(N)nc3=O)C[C@@H]2OP(=O)(O)OC[C@H]2O[C@@H](n3cnc4c(N)ncnc43)C[C@@H]2OP(=O)(O)OC[C@H]2O[C@@H](n3cnc4c(=O)[nH]c(N)nc43)C[C@@H]2OP(=O)(O)OC[C@H]2O[C@@H](n3ccc(N)nc3=O)C[C@@H]2OP(=O)(O)OC[C@H]2O[C@@H](n3cc(C)c(=O)[nH]c3=O)C[C@@H]2OP(=O)(O)OC[C@H]2O[C@@H](n3ccc(N)nc3=O)C[C@@H]2OP(=O)(O)OC[C@H]2O[C@@H](n3ccc(N)nc3=O)C[C@@H]2O)[C@@H](COP(=O)(O)O[C@H]2C[C@H](n3cnc4c(N)ncnc43)O[C@@H]2COP(=O)(O)O[C@H]2C[C@H](n3ccc(N)nc3=O)O[C@@H]2COP(=O)(O)O[C@H]2C[C@H](n3ccc(N)nc3=O)O[C@@H]2COP(=O)(O)O[C@H]2C[C@H](n3cnc4c(=O)[nH]c(N)nc43)O[C@@H]2COP(=O)(O)O[C@H]2C[C@H](n3ccc(N)nc3=O)O[C@@H]2COP(=O)(O)O[C@H]2C[C@H](n3cnc4c(N)ncnc43)O[C@@H]2COP(=O)(O)O[C@H]2C[C@H](n3cc(C)c(=O)[nH]c3=O)O[C@@H]2CO)O[C@H]1n1cnc2c(N)ncnc21`, the photo-cross-linking efficiency in assay [7] was 9%; in assay [6], 50%. Also, the Tm in assay [1] was found to be 58.8 °C; in assay [4] it was 62.7 °C. Further, the result in assay [2], in assay [3] and in assay [8] was Active.
